From ChEMBL document CHEMBL2407086, “Semisynthesis, cytotoxic activity, and oral availability of new lipophilic 9-substituted camptothecin derivatives” (ACS Med Chem Lett, 2013)
pIC50: −log10 of the molar value.

What was measured:
HeLa = experiment: Cytotoxicity against human HeLa cells after 72 hrs by MTT assay; format: functional, cell-based
In short: (§1)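 Cell growth measured by MTT read-out after 72 h continuous drug exposure. IC50 values derived from at least three independent experiments.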

[1] = Effective permeability of the compound in human Caco2 cells at 50 uM after 15 to 90 mins in presence of sodium azide; format: ADME, cell-based; settings: Caco-2, with sodium azide (concentration not stated), read-out: Peff
In short: (§2)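 Caco-2 monolayers dosed at 50 μM. Transport measured in both directions, apical to basal (Pab) and basal to apical (Pba), in separate runs with and without the metabolic inhibitor sodium azide. Permeability coefficients were calculated with sink or non-sink equations. Values are means of three independent experiments.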

[2] = Effective permeability of the compound in human Caco2 cells at 50 uM after 15 to 90 mins; format: ADME, cell-based; settings: Caco-2, read-out: Peff; in short: as §2
MDA-MB-231 = experiment: Cytotoxicity against human MDA-MB-231 cells after 72 hrs by MTT assay; format: functional, cell-based; settings: MDA-MB-231, 72 h; in short: as §1
A549 = experiment: Cytotoxicity against human A549 cells after 72 hrs by MTT assay; format: functional, cell-based; settings: A549, 72 h; in short: as §1
K562 [3] = experiment: Cytotoxicity against human K562 cells after 72 hrs by MTT assay; format: functional, cell-based; settings: K562, 72 h; in short: as §1
PC-3 = experiment: Cytotoxicity against human PC3 cells after 72 hrs by MTT assay; format: functional, cell-based; settings: PC-3, 72 h; in short: as §1
MCF7 = experiment: Cytotoxicity against human MCF7 cells after 72 hrs by MTT assay; format: functional, cell-based; settings: MCF7, 72 h; in short: as §1
A2780 = experiment: Cytotoxicity against human A2780 cells after 72 hrs by MTT assay; format: functional, cell-based; settings: A2780, 72 h; in short: as §1
MOLT-4 = experiment: Cytotoxicity against human MOLT4 cells after 72 hrs by MTT assay; format: functional, cell-based; settings: MOLT-4, 72 h; in short: as §1
K562 [4] = experiment: Ratio of topotecan IC50 to compound IC50 for human K562 cells; format: functional

SMILES	pIC50 (HeLa)	Papp at 50 µM [1]	Papp at 50 µM [2]	pIC50 (MDA-MB-231)	pIC50 (A549)	pIC50 (K562 [3])	pIC50 (PC-3)	pIC50 (MCF7)	pIC50 (A2780)	pIC50 (MOLT-4)	Ratio IC50 (K562 [4])
CC[C@@]1(O)C(=O)OCc2c1cc1n(c2=O)Cc2cc3c(CN4C(=O)C=CC4=O)c(O)ccc3nc2-1	< 5.30										
CC[C@@]1(O)C(=O)OCc2c1cc1n(c2=O)Cc2cc3c(CN4CCCC4=O)c(O)ccc3nc2-1	< 5.30	1.33 ×10⁻⁶ cm/s	0.48 ×10⁻⁶ cm/s								
CC[C@@]1(O)C(=O)OCc2c1cc1n(c2=O)Cc2cc3c(CN4C(=O)c5ccccc5C4=O)c(O)ccc3nc2-1	5.89										
CC[C@@]1(O)C(=O)OCc2c1cc1n(c2=O)Cc2cc3c(CN(C)C)c(O)ccc3nc2-1 [TOPOTECAN]		2.88 ×10⁻⁶ cm/s	1.77 ×10⁻⁶ cm/s	< 6.30	6.45	6.30	7.21	7.20	7.48	7.72	
CC[C@@]1(O)C(=O)OCc2c1cc1n(c2=O)Cc2cc3c(CN4C(=O)C5=C(CCCC5)C4=O)c(OC)ccc3nc2-1	6.76	2.58 ×10⁻⁶ cm/s	4.91 ×10⁻⁶ cm/s	6.30	6.65	6.96	7.29	7.11	7.55	7.85	5
CC[C@@]1(O)C(=O)OCc2c1cc1n(c2=O)Cc2cc3ccccc3nc2-1 [CAMPTOTHECIN]	7.62	1 ×10⁻⁶ cm/s	7.88 ×10⁻⁶ cm/s	6.79	7.00	7.51	7.11	7.59	7.89	10.40	
CC[C@@]1(O)C(=O)OCc2c1cc1n(c2=O)Cc2cc3c(CNC(C)=O)c(O)ccc3nc2-1	< 5.30	1.52 ×10⁻⁶ cm/s	1.17 ×10⁻⁶ cm/s								
CC[C@@]1(O)C(=O)OCc2c1cc1n(c2=O)Cc2cc3c(CN4C(=O)C5=C(CCCC5)C4=O)c(O)ccc3nc2-1	6.67			< 6.30	6.46	< 6.30	6.99	6.80	7.39	7.82	
CC[C@@]1(O)C(=O)OCc2c1cc1n(c2=O)Cc2cc3cc(O)ccc3nc2-1 [HYDROXYCAMPTOTHECIN]		1.01 ×10⁻⁶ cm/s	7.88 ×10⁻⁶ cm/s								
